Results as given in ChEMBL document CHEMBL3286386, “One-pot synthesis of vinca alkaloids-phomopsin hybrids” (J Med Chem, 2014).

How the values were obtained:
[1] = Inhibition of sheep brain tubulin assembly by UV-spectrophotometry; parameters: species or system Ovis aries
Summary of the method: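 Microtubule assembly run at 3 mg/mL tubulin; IC50 defined as the concentration inhibiting the rate of assembly by 50%.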

HCT-116 = assay: Antiproliferative activity against human HCT116 cells after 72 hrs; assay type: functional, cell-based; settings: HCT-116, 72 h
Summary of the method: (§1)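 Cells exposed to compound for 72 h; IC50 taken as the concentration giving 50% inhibition of cell proliferation.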

[2] = Antiproliferative activity against human U87 cells after 72 hrs; assay type: functional, cell-based, U-87MG ATCC; settings: U-87 MG; summary of the method: as §1
K562 = assay: Antiproliferative activity against human K562 cells after 72 hrs; assay type: functional, cell-based; settings: K562, 72 h; summary of the method: as §1
MCF7 = assay: Antiproliferative activity against human MCF7 cells after 72 hrs; assay type: functional, cell-based; settings: MCF7, 72 h; summary of the method: as §1

Row | Compound | IC50 [1] | IC50 (HCT-116) | IC50 (K562) | IC50 (MCF7) | IC50 [2]
1 | CCC1=C[C@@H]2CN(C1)C[C@H](CN1CCC[C@H]1C(=O)OC)Cc1c([nH]c3ccccc13)[C@@](C(=O)OC)(c1cc3c(cc1OC)N(C)[C@H]1[C@@](O)(C(=O)OC)[C@H](OC(C)=O)[C@]4(CC)C=CCN5CC[C@]31[C@@H]54)C2 | 1000 nM | 700 nM | 120 nM | 230 nM | 25 nM
2 | CCC1=C[C@@H]2CN(C1)C[C@H](CN1CCC[C@H]1C(=O)N[C@H](C(=O)OC)[C@@H](C)CC)Cc1c([nH]c3ccccc13)[C@@](C(=O)OC)(c1cc3c(cc1OC)N(C)[C@H]1[C@@](O)(C(=O)OC)[C@H](OC(C)=O)[C@]4(CC)C=CCN5CC[C@]31[C@@H]54)C2 | 2700 nM | 1000 nM | 250 nM | 800 nM | 400 nM
3 | CC[C@H](C)[C@H](NC(=O)[C@@H]1CCCN1C(=O)[C@H]1NC(=O)[C@H](C(C)C)NC(=O)[C@@H](NC)[C@@H](O)c2cc(Cl)c(O)c(c2)O[C@]1(C)CC)C(=O)NC(CC(=O)O)C(=O)O (mixture of isomers) | 400 nM | – | – | – | –
4 | C=C(C)[C@@H]1NC(=O)[C@@H](NC)[C@@H](O)c2cc(Cl)c(O)c(c2)O[C@](C)(CC)[C@@H](C(=O)N2CC=C[C@H]2C(=O)N/C(C(=O)N/C(=C/C(=O)O)C(=O)O)=C(\C)CC)NC1=O [PHOMOPSIN A] | 560 nM | – | – | – | –

Further lines, with some results ahead:

Row | IC50 [1] | IC50 (HCT-116) | IC50 (K562) | IC50 (MCF7) | Compound | IC50 [2]
5 | 2100 nM | – | 2.7 nM | 0.7 nM | CC[C@]1(O)C[C@@H]2CN(CCc3c([nH]c4ccccc34)[C@@](C(=O)OC)(c3cc4c(cc3OC)N(C)[C@H]3[C@@](O)(C(=O)OC)[C@H](OC(C)=O)[C@]5(CC)C=CCN6CC[C@]43[C@@H]65)C2)C1 [VINBLASTINE] | 1 nM
6 | 600 nM | – | 3.5 nM | 4 nM | CCC1=C[C@@H]2CN(C1)Cc1c([nH]c3ccccc13)[C@@](C(=O)OC)(c1cc3c(cc1OC)N(C)[C@H]1[C@@](O)(C(=O)OC)[C@H](OC(C)=O)[C@]4(CC)C=CCN5CC[C@]31[C@@H]54)C2 [VINORELBINE] | 2 nM
